The results in this text go back to ChEMBL document CHEMBL1132202, “2-Amino-3-substituted-6-[(E)-1-phenyl-2-(N-methylcarbamoyl)vinyl]imid azo[1,2-a]pyridines as a novel class of inhibitors of human rhinovirus: stereospecific synthesis and antiviral activity” (J Med Chem, 1999).

In brackets after ≈: the same amount, converted by molar mass.

What is called IC50 is the concentration needed to halve the response being measured. A high value points to a need for much substance.

Data set [1] in a line: Compound was measured for inhibition on Human Rhinovirus-14 by using CPE/XTT assay (Antiviral activity). It counts as functional, Human rhinovirus sp. Summed up: (§1)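 CPE assay run per an earlier protocol, except that surviving host cells were quantified with XTT as substrate rather than crystal violet staining. The same assay gave the cellular toxicity TC50. Control samples without drug received 0.1% DMSO.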
A general note: Tetrazolium assays rely on reduction of a dye to a coloured formazan, in cell work by metabolically active cells.

A short description of data set [2]: Compound was evaluated for cellular toxicity in on Human Rhinovirus-14 by using CPE/XTT assay (cytopathic effect assay). The settings on record: human rhinovirus sp.; read-out: TC50 (the source's name). In a few lines: as §1
The nature of data set [3]: Ratio of TC50 value to the IC50 value measured on rhinovirus-14 by using CPE/XTT assay. In kind it is functional. Summed up:
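Cytopathic-effect assay run per an earlier method, except that surviving host cells were quantified by XTT reduction instead of crystal violet staining. General cellular toxicity was taken as TC50, and the ratio was TC50 divided by IC50. No-drug controls received 0.1% DMSO.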

Data set [4] can be described thus: Compound was measured for inhibition on Human Rhinovirus-14 by using PRA assay (Antiviral activity). In kind it is functional, Human rhinovirus sp. In a few lines:
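H-HeLa cells grown in 60-mm dishes at 37 °C in MEM with 10% newborn calf serum and 1% nonessential amino acids. Overlay contained varied compound concentrations. Incubated 35 °C for 48 h, fixed with 10% formalin, stained with 0.5% crystal violet, plaques counted. Duplicate wells averaged vs DMSO controls. IC50 (50% plaque inhibition) by Reed-Muench from linear region of the curve.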

Consider `CNC(=O)/C=C(\c1ccccc1)c1ccc2nc(N)c(SC(C)C)n2c1`, for which the IC50 in data set [1] worked out at 0.21 µg/mL (≈ 0.573 µM); in data set [4], 0.17 µg/mL (≈ 0.464 µM). Further, the CC50 in data set [2] was 10 µg/mL (≈ 27.3 µM). Also, the TC50/IC50 in data set [3] amounted to 48.
For the compound `CNC(=O)/C=C(\c1ccccc1)c1ccc2nc(N)c(I)n2c1`, in data set [4], the concentration for half-maximal inhibition (IC50) is over 3.2 µg/mL.
Take `CNC(=O)/C=C(\c1ccccc1)c1ccc2nc(N)cn2c1`: the concentration for half-maximal inhibition (IC50) in data set [4] was over 10 µg/mL.
Take `CNC(=O)/C=C(\c1ccccc1)c1ccc2nc(N)c(-c3ccc(F)cc3C(F)(F)F)n2c1`: the IC50 came out at 0.48 µg/mL (≈ 1.06 µM) in data set [1] and 0.44 µg/mL (≈ 0.968 µM) in data set [4]. Also, the CC50 in data set [2] was over 10 µg/mL. Besides, in data set [3], the TC50/IC50 is reported as over 21.
On to `CNC(=O)/C=C(\c1ccccc1)c1ccc2nc(N)c(S(=O)(=O)C(C)C)n2c1`, for which the IC50 in data set [4] came to 0.64 µg/mL (≈ 1.61 µM).
Regarding `CNC(=O)/C=C(\c1ccccc1)c1ccc2nc(N)c(-c3cc(F)ccc3F)n2c1`, the half-inhibitory concentration (IC50) in data set [1] amounted to 0.16 µg/mL (≈ 0.396 µM); in data set [4], 0.18 µg/mL (≈ 0.445 µM). For the same compound, the CC50 in data set [2] was found to be 4.87 µg/mL (≈ 12 µM). For the same compound, the TC50/IC50 in data set [3] was determined as 30.
The matching figures for `CNC(=O)/C=C(\c1ccccc1)c1ccc2nc(N)c(-c3ccccc3)n2c1`: 0.3 µg/mL (≈ 0.814 µM), 0.27 µg/mL (≈ 0.733 µM), 5.03 µg/mL (≈ 13.7 µM) and 17.
The matching figures for `CNC(=O)/C=C(\c1ccccc1)c1ccc2nc(N)c(-c3ccc(F)c(F)c3F)n2c1`: 0.21 µg/mL (≈ 0.497 µM), 0.17 µg/mL (≈ 0.402 µM), 6.98 µg/mL (≈ 16.5 µM) and 33.
